From ChEMBL document CHEMBL3392964, “Design, synthesis, and evaluation of novel imidazo[1,2-a][1,3,5]triazines and their derivatives as focal adhesion kinase inhibitors with antitumor activity” (J Med Chem, 2015)
Active and inactive are the calls of the source. No cut-off for these calls is given here.

Legend:
[1] = tested on: U-87MG ATCC; assay: Antimigratory activity in human U87MG cells after 30 mins by boyden chamber assay; assay type: functional, cell-based
[2] = Antimigratory activity in human U87MG cells at 3 uM […] by transwell membrane assay; assay type: functional, U-87MG ATCC
[3] = Cell cycle arrest in human HCT116 cells assessed as accumulation at G2/M phase at 0.5 uM after 24 hrs by propidium iodide staining-based flow cytometry (reference value: 14.6%); assay type: functional; details: HCT-116
Procedure, shortened: (§1)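 Cells plated at 10^5 per well, left overnight, then exposed 24 h to compound or vehicle; stained 15 min at 37 °C with propidium iodide/Triton buffer; DNA content by flow cytometry, phase distribution fitted by Dean–Jett–Fox; HCT-116 at 0.3–0.5 μM, U87-MG at 0.3–3 μM; significance by unpaired Student's t test; one representative experiment.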

[4] = Cell cycle arrest in human U87MG cells assessed as accumulation at G2/M phase at 3 uM after 24 hrs by propidium iodide staining-based flow cytometry (reference value: 20%); assay type: functional; details: U-87MG ATCC; procedure, shortened: as §1
[5] = Cell cycle arrest in human U87MG cells assessed as accumulation at G0/G1 phase at 3 uM after 24 hrs by propidium iodide staining-based flow cytometry (reference value: 61.7%); assay type: functional; details: U-87MG ATCC; procedure, shortened: as §1
[6] = biological target: Protein-tyrosine kinase 2-beta (Homo sapiens) (UniProt Q14289); assay: Inhibition of human recombinant Pyk2 using poly[Glu:Tyr] as substrate at 1 uM by [gamma-33P]ATP-based assay
Chain of Protein-tyrosine kinase 2-beta (Homo sapiens) (Q14289 whole entry, looked up): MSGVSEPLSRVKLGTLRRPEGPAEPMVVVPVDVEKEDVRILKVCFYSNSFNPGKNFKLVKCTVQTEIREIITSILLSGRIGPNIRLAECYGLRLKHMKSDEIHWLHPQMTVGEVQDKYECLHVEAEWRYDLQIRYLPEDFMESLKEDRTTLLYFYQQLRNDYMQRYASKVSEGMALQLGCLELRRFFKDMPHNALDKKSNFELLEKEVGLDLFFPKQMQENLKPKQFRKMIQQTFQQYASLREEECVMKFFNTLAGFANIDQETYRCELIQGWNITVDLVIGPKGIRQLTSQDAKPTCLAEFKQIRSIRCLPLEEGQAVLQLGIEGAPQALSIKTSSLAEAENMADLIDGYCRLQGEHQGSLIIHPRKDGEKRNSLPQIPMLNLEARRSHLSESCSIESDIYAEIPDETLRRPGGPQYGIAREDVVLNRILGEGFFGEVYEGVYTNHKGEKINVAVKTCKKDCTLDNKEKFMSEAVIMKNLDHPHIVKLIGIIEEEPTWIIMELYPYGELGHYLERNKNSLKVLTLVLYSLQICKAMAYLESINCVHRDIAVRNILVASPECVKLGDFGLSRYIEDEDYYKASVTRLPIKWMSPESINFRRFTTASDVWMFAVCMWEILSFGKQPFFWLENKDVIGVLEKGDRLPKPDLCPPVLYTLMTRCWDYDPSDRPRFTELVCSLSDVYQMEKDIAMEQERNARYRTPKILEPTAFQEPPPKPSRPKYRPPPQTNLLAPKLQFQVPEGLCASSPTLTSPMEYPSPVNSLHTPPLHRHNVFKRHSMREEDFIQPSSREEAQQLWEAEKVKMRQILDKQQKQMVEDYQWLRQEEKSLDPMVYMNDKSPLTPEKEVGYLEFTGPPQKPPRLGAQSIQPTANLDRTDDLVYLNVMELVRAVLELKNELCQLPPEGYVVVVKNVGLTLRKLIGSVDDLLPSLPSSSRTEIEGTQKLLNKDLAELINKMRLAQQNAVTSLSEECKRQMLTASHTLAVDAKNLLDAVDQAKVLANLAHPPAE
Procedure, shortened: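 Radioactive kinase assay with [γ33P]ATP and human recombinant kinase, compound tested at 1 μM.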

[7] = tested on: HCT-116; assay: Induction of apoptosis in human HCT116 cells at < 0.5 uM after 24 hrs by Annexin V-PE/7-AAD staining-based FACS analysis; assay type: functional, cell-based
[8] = tested on: U-87 MG; assay: Reduction of cell adherence in human U87MG cells after 30 mins by toluidine blue staining-based […]; assay type: functional; details: U-87MG ATCC
Procedure, shortened: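 U87-MG cells grown in 10% serum, trypsinised, diluted to 100 000 cells/mL in 10% serum medium, then treated 30 min with compound or DMSO. 20 000 cells per well allowed to attach 1 h. Fixed in 4% paraformaldehyde 30 min, stained with 0.1% toluidine blue in 4% PFA 30 min, washed, OD read at 620 nm for attached cells.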

[9] = tested on: HCT-116; assay: Induction of apoptosis in human HCT116 cells assessed as viable cells at 0.5 uM after 24 hrs by Annexin V-PE/7-AAD staining-based FACS analysis (reference value: 93.2%); assay type: functional; details: HCT-116, 24 h, read-out: Activity
[10] = tested on: HCT-116; assay: Induction of apoptosis in human HCT116 cells assessed as necrotic cells at 0.5 uM after 24 hrs by Annexin V-PE/7-AAD staining-based FACS analysis (reference value: 0.885%); assay type: functional
[11] = biological target: T1, Focal adhesion kinase 1 (Homo sapiens, UniProt Q05397); assay: Inhibition of FAK phosphorylation at tyrosine 397 in human MDA-MB-231 cells after 48 hrs by FACEFAK ELISA; assay type: cell-based
Procedure, shortened: (§2)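 Cells in DMEM with 10% FBS, 3 × 10^3 per well, treated 48 h at 0.1, 1 and 10 μM. Fixed in 4% formaldehyde; antibodies to pTyr397-FAK or total FAK, HRP secondary, read at 450 nm. Crystal violet cell count at 595 nm. Phospho-FAK normalised to total FAK and cell number; fold decrease versus control, triplicate readings, three independent experiments.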
Target sequence in this assay (Q05397 2-1052 limits assumed): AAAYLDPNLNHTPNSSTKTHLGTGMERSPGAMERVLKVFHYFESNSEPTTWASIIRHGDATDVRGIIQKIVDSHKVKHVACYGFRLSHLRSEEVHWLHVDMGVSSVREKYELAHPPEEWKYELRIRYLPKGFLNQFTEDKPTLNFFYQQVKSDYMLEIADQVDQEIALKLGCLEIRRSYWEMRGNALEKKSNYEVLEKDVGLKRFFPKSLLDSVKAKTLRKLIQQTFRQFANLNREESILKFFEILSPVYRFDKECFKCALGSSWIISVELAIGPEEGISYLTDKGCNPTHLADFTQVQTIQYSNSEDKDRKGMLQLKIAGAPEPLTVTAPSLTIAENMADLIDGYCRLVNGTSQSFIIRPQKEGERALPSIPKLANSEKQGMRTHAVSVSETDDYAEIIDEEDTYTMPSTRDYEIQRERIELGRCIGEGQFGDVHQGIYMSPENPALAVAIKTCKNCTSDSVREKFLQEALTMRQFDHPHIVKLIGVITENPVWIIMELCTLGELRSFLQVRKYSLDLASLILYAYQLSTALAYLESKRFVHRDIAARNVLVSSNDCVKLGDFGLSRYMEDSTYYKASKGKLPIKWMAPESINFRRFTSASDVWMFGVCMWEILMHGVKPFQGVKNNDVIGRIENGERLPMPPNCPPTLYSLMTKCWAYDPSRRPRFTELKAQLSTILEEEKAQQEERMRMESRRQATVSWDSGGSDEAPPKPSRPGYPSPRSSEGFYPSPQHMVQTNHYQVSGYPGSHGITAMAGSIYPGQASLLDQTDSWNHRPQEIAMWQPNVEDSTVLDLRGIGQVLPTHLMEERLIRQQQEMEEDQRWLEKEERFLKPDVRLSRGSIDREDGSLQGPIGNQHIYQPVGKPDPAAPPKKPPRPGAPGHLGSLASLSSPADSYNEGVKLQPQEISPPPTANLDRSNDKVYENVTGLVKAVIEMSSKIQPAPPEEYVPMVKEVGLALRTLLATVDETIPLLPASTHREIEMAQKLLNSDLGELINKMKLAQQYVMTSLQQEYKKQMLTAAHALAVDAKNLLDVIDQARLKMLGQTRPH

[12] = tested on: U-87 MG; assay: Induction of apoptosis in human U87MG cells assessed as early apoptotic cells at 3 uM after 24 hrs by Annexin V-PE/7-AAD staining-based FACS analysis (reference value: 0.691%); assay type: functional, U-87MG ATCC
[13] = Cell cycle arrest in human U87MG cells at < 3 uM after 24 hrs by propidium iodide staining-based flow cytometry; assay type: functional; details: U-87MG ATCC; procedure, shortened: as §1
[14] = Cell cycle arrest in human U87MG cells assessed as accumulation at G2 phase at 3 uM after 24 hrs by propidium iodide staining-based flow cytometry relative to control; assay type: functional; details: U-87MG ATCC
Procedure, shortened: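 U87-MG cells plated at 10^5 per well, incubated overnight, then exposed to compound or vehicle control for 24 h. Cells stained with propidium iodide in PI/triton buffer for 15 min at 37 °C and analysed by flow cytometry. Cell-cycle phases were assigned by the Dean–Jett–Fox method. Significance was tested by unpaired Student's t test, and one representative experiment is shown.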

[15] = biological target: T1, Focal adhesion kinase 1; assay: Inhibition of FAK (unknown origin) using ULight-poly GT as substrate after 1.6 hrs by TR-FRET assay
Target sequence in this assay (Q05397 whole entry): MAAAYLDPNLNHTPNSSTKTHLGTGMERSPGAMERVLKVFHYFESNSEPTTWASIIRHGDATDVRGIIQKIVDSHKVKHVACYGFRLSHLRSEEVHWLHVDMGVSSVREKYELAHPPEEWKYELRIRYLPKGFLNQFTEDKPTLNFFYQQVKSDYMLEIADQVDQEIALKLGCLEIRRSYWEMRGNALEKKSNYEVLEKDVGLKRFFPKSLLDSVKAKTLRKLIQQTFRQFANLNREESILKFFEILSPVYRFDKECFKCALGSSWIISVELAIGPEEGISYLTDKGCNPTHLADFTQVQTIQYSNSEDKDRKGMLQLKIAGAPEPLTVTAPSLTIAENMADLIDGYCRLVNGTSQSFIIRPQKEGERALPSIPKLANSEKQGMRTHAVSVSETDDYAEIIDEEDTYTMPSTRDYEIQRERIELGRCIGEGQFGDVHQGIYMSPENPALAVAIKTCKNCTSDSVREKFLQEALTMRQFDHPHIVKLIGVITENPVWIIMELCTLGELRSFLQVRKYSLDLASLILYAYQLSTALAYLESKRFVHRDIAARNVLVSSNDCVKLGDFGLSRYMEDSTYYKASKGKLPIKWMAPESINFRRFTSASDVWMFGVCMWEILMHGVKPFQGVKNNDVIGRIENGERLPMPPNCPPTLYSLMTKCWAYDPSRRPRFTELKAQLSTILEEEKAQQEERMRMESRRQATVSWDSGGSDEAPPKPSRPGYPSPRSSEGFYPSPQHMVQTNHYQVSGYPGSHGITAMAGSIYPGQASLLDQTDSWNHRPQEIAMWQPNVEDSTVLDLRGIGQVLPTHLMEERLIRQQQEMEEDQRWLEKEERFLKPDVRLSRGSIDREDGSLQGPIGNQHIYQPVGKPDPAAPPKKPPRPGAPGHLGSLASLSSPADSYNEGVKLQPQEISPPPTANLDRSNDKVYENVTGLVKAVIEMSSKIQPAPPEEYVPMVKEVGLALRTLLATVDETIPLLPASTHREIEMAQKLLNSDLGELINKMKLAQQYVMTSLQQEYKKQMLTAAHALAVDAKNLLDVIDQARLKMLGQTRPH

[16] = Cell cycle arrest in human HCT116 cells at < 0.5 uM after 24 hrs by propidium iodide staining-based flow cytometry; assay type: functional; details: HCT-116; procedure, shortened: as §1
[17] = tested on: HCT-116; assay: Induction of apoptosis in human HCT116 cells assessed as apoptotic cells at 0.5 uM after 24 hrs by Annexin V-PE/7-AAD staining-based FACS analysis relative to control; assay type: functional
[18] = tested on: HCT-116; assay: (§3) Inhibition of colony formation in human HCT116 cells after 2 weeks by crystal violet staining-based assay; assay type: functional, cell-based
Procedure, shortened: (§4)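 Seeding: 250 cells per well for HCT-116, 300 for U87MG, MDA-MB-231 and PC-3; incubated overnight, then exposed to a range of concentrations for 2 weeks. Fixed in 4% paraformaldehyde 30 min at room temperature, stained with 0.1% crystal violet. Colonies over 50 cells counted; colony formation rate calculated; IC50 by nonlinear regression.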

[19] = as §3; assay type: functional, cell-based; details: HCT-116, 336 h; procedure, shortened: as §4
[20] = Antiproliferative activity against human PC3 cells after 48 hrs by WST-1 assay; assay type: functional, cell-based; details: PC-3, 48 h
Procedure, shortened: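 Exponentially growing cells in DMEM/10% FBS seeded at 5 × 10^3 per well, left overnight, then exposed 48 h to compounds diluted from DMSO; WST-1 added for 2 h, absorbance at 450 nm (reference 620 nm); viability as ratio to DMSO controls; three independent experiments, triplicate points; IC50 by nonlinear regression (log inhibitor vs normalized response, variable slope).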

[21] = biological target: T1, Focal adhesion kinase 1; assay: Inhibition of FAK phosphorylation at tyrosine 397 in human HCT116 cells after 48 hrs by FACEFAK ELISA; assay type: cell-based; details: HCT-116; procedure, shortened: as §2
Target sequence in this assay (Q05397 2-1052 limits assumed): as the sequence (Q05397 2-1052 limits assumed) above

[22] = biological target: T1, Focal adhesion kinase 1; assay: Inhibition of FAK phosphorylation at tyrosine 397 in human PC3 cells after 48 hrs by FACEFAK ELISA; assay type: cell-based; details: PC-3; procedure, shortened: as §2
Target sequence in this assay (Q05397 2-1052 limits assumed): as above

[23] = tested on: U-87 MG; assay: Induction of apoptosis in human U87MG cells assessed as late apoptotic cells at 3 uM after 24 hrs by Annexin V-PE/7-AAD staining-based FACS analysis (reference value: 1.59%); assay type: functional, U-87MG ATCC
[24] = Antiinvasive activity in human U87MG cells after 24 hrs by matrigel assay; assay type: functional, U-87MG ATCC
Procedure, shortened: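 U-87MG pre-exposed 24 h to compound or DMSO in 3% FBS, then 4 × 10^4 cells seeded in upper chamber of impedance-based CIM-16 plate (8 μm pore membrane) coated with Matrigel/collagen; lower chamber 10% FBS; cell index monitored at 37 °C, 5% CO2 for 12 h; slope (1/h) over set interval, DMSO slope set to 100; duplicate wells, repeated twice.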

[25] = tested on: U-87MG ATCC; assay: (§5) Inhibition of colony formation in human U87MG cells after 2 weeks by crystal violet staining-based assay; assay type: functional, cell-based; procedure, shortened: as §4
[26] = as §5; assay type: functional, cell-based, U-87MG ATCC; details: U-87 MG, 336 h; procedure, shortened: as §4
[27] = tested on: HCT-116; assay: Induction of apoptosis in human HCT116 cells assessed as early apoptotic cells at 0.5 uM after 24 hrs by Annexin V-PE/7-AAD staining-based FACS analysis (reference value: 4.68%); assay type: functional

In the case of `C=COC(=O)NCc1ccc(Nc2nc(Nc3ccccc3C(=O)NC)n3ccnc3n2)cc1`, the Activity [1] is reported as “Dose-dependent effect”, the Activity [2] is reported as 69.5% and the Activity [3] is reported as 54.7%. For the same molecule, the Activity [4] was 58.8%, the Activity [5] was 34.3% and the inhibition [6] was “inactive”. The Activity [7] was “Active”, the Activity [8] was “Dose-dependent effect” and the viability at 0.5 µM [9] was 62.9%. The Activity [10] was 7.77%, the inhibition [11] was “Dose-dependent effect” and the Activity [12] was 0.756%. For the same molecule, the Activity [13] was “Active”, the Ratio [14] was 2.9 and the IC50 [15] was 50 nM. For the same molecule, the Activity [16] was “Active”, the Activity [17] was 25.9% and the inhibition [18] was “Dose-dependent effect”. The IC50 [19] was 130 nM, the IC50 [20] was 290 nM and the inhibition [21] was “Dose-dependent effect”. For the same molecule, the inhibition [22] was “Dose-dependent effect”, the Activity [23] was 0.997% and the Activity [24] was 50%. For the same molecule, the inhibition [25] was “Dose-dependent effect”, the IC50 [26] was 420 nM and the Activity [27] was 13.3%.
